Assays:
[1] = test system: K562; assay: Growth inhibition of human K562 cells expressing p210Bcr/Abl after 96 hrs by trypan blue exclusion assay; type: functional, cell-based; details: K562, 96 h
In short: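 K562 cells were kept in RPMI with 10% FBS and penicillin–streptomycin at 37 °C under 5% CO2. Cells were seeded at 1 × 10^5 cells/mL with a range of compound concentrations, using DMSO as the negative control. After 96 h, viability was counted by Trypan blue exclusion and expressed as percent of DMSO control to derive GI50.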

[2] = test system: DU-145; assay: Growth inhibition of human DU145 cells after 96 hrs by trypan blue exclusion assay; type: functional; details: DU-145, 96 h

| Structure (SMILES) | GI50 [1] | GI50 [2] |
| --- | --- | --- |
| COc1ccc(OC)c(/C=C(/SCc2ccc(Cl)c(Cl)c2)C(=O)c2ccc(Cl)cc2)c1 | 10 µM | 10 µM |
| Cc1ccc(/C=C(/SCc2ccc(Cl)cc2Cl)C(=O)c2ccc(Cl)cc2)s1 | 50 µM | 50 µM |
| COc1ccccc1/C=C(/SCc1ccccc1F)C(=O)c1ccc(Cl)cc1 | 1 µM | 10 µM |
| Cc1ccc(CS(=O)(=O)/C(=C/c2c[nH]c3ccc(Br)cc23)C(=O)c2ccc(Cl)cc2)cc1 | 10 µM | 10 µM |
| COc1cc(/C=C(\C(=O)c2ccc(Cl)cc2)S(=O)(=O)Cc2ccccc2Cl)cc(OC)c1 | 50 µM | > 100 µM |
| Cc1ccsc1/C=C(/SCc1ccc(F)cc1)C(=O)c1ccc(Br)cc1 | > 100 µM | 50 µM |
| COc1ccccc1/C=C(/Sc1ccc(Br)cc1)C(=O)c1ccc(Cl)cc1 | 10 µM | 10 µM |
| COc1cc(OC)c(/C=C(/Sc2ccc(C)cc2)C(=O)c2ccc(Br)cc2)c(OC)c1 | 50 µM | > 100 µM |
| O=C(/C(=C\c1ccc(O)c([N+](=O)[O-])c1)S(=O)(=O)c1ccc(I)cc1)c1ccc(Br)cc1 | 25 µM | 25 µM |
| COc1ccc(/C=C(/Sc2ccc(C)cc2)C(=O)c2ccc(Br)cc2)cc1 | 10 µM | 50 µM |
| CC(=O)c1ccc(/C=C(/Sc2ccc(C)cc2)C(=O)c2ccc(Br)cc2)cc1 | 50 µM | 50 µM |
| Cc1ccc(C(=O)/C(=C\c2ccc(N(C)C)cc2)S(=O)(=O)c2ccc(Cl)cc2)cc1 | 50 µM | 50 µM |
| O=C(/C(=C\c1cc(Cl)cc(Cl)c1Cl)SCc1ccc(Cl)cc1)c1ccc(Br)cc1 | 1 µM | 1 µM |
| O=C(/C(=C\c1ccc(O)c([N+](=O)[O-])c1)SCc1ccccc1Cl)c1ccc(Cl)cc1 | 10 µM | 10 µM |
| O=C(/C(=C/c1ccc(Cl)cc1)Cc1c[nH]c2ccccc12)c1ccc(Cl)cc1Cl | 10 µM | 10 µM |
| COc1ccc(S/C(=C/c2ccccc2OCc2ccccc2)C(=O)c2ccc(Cl)cc2)cc1 | 1 µM | 1 µM |
| O=C(/C(=C\c1cc(Br)c(O)c(Br)c1)S(=O)(=O)Cc1ccc(Br)cc1)c1ccc(Br)cc1 | 25 µM | 25 µM |
| O=C(/C(=C\c1cc(Cl)c(O)c(Cl)c1)S(=O)(=O)Cc1ccc(Br)cc1)c1ccc(Br)cc1 | 25 µM | 25 µM |
| N#Cc1ccc(C(=O)/C(=C\c2ccc(O)c([N+](=O)[O-])c2)SCc2ccc(Br)cc2)cc1 | 10 µM | 10 µM |

| Structure (SMILES) | GI50 [1] | GI50 [2] |
| --- | --- | --- |
| CSc1ccc(/C=C(/SCc2ccc(Br)cc2)C(=O)c2ccc(C(=O)O)cc2)cc1 | 10 µM | 10 µM |
| CSc1ccc(/C=C(/SCc2ccc(Cl)cc2)C(=O)c2ccc(C(=O)O)cc2)cc1 | > 100 µM | > 100 µM |
| COc1ccc(C(=O)/C(=C\c2ccc(Br)cc2)Sc2ccc(F)cc2)cc1 | > 100 µM | > 100 µM |
| Cc1ccc(S(=O)(=O)/C(=C/c2cccs2)C(=O)c2ccc(Cl)cc2)cc1 | 50 µM | 25 µM |
| O=C(/C(=C\c1ccc(OC(F)(F)F)cc1)S(=O)(=O)c1ccc(Br)cc1)c1ccc(Br)cc1 | 25 µM | 25 µM |
| Cc1ccc(CS(=O)(=O)/C(=C/c2ccccc2OCc2ccccc2)C(=O)c2ccc(Cl)cc2)cc1 | 1 µM | 1 µM |
| O=C(/C(=C\c1ccc(Cl)cc1)SCc1ccc(F)cc1)c1ccc(Cl)cc1 | 1 µM | 10 µM |
| COc1cc(/C=C(/SCc2ccc(Br)cc2)C(=O)c2ccc(Br)cc2)cc([N+](=O)[O-])c1O | 25 µM | 25 µM |
| O=C(/C(=C/c1ccc(Cl)cc1)Cc1ccc(Cl)c(Cl)c1)c1ccc(Cl)cc1Cl | 1 µM | 1 µM |
| Cc1ccc(/C=C(\C(=O)c2ccc([N+](=O)[O-])cc2)S(=O)(=O)Cc2ccc(Cl)cc2)s1 | 10 µM | 25 µM |
| COc1ccc(/C=C(\C(=O)c2ccc(Cl)cc2)S(=O)(=O)c2ccc(C)cc2)cc1O | 1 µM | 1 µM |
| Cc1ccc(S(=O)(=O)/C(=C/c2ccc(Br)cc2)C(=O)c2ccc(Br)cc2)cc1 | 4 µM | 10 µM |
| COc1ccc(S(=O)(=O)/C(=C/c2ccc(C)s2)C(=O)c2ccc(Cl)cc2)cc1 | 10 µM | 25 µM |
| Cc1ccc(S(=O)(=O)/C(=C/c2ccc(C)s2)C(=O)c2ccc(Br)cc2)cc1 | 50 µM | 25 µM |
| Cc1ccc(C)c(/C=C(\C(=O)c2ccc(Cl)cc2)S(=O)(=O)c2ccc(Br)cc2)c1 | 1 µM | 1 µM |
| O=C(O)c1ccc(/C=C(/SCc2ccc(Cl)cc2)C(=O)c2ccc(C(=O)O)cc2)cc1 | > 100 µM | > 100 µM |
| Cc1ccc(S/C(=C/c2c(F)c(F)c(F)c(F)c2F)C(=O)c2ccc(Cl)cc2)cc1 | 25 µM | 25 µM |
| O=C(/C(=C\c1ccc([N+](=O)[O-])c(O)c1)SCc1ccc(Br)cc1)c1ccc([N+](=O)[O-])cc1 | 1 µM | 1 µM |

From ChEMBL document CHEMBL1240409, “Design, synthesis and evaluation of (E)-alpha-benzylthio chalcones as novel inhibitors of BCR-ABL kinase” (Bioorg Med Chem, 2010)
